# Tb hexokinase: blocks Trypanosoma brucei hexokinase 1 activity; 220,000 tested, 0.11% active; inhibition, % at 10 µM; recombinant TbHK1, G6PDH-coupled NADH A340;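 active = inhibition of 50% or more in the single-dose primary screen; inactive = inhibition below 50%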
# HKDC1 inh: blocks human hexokinase HKDC1 activity | Q2TB90 | recombinant HKDC1, G6PDH/diaphorase resazurin coupled fluorescence | inhibition, % at 20 µM | 340,000 tested, 0.16% active | AID 493160;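 active = inhibition above about 35% when tested at 20 µM, limit read from the data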
# Target sequence (Q2TB90 whole entry, looked up): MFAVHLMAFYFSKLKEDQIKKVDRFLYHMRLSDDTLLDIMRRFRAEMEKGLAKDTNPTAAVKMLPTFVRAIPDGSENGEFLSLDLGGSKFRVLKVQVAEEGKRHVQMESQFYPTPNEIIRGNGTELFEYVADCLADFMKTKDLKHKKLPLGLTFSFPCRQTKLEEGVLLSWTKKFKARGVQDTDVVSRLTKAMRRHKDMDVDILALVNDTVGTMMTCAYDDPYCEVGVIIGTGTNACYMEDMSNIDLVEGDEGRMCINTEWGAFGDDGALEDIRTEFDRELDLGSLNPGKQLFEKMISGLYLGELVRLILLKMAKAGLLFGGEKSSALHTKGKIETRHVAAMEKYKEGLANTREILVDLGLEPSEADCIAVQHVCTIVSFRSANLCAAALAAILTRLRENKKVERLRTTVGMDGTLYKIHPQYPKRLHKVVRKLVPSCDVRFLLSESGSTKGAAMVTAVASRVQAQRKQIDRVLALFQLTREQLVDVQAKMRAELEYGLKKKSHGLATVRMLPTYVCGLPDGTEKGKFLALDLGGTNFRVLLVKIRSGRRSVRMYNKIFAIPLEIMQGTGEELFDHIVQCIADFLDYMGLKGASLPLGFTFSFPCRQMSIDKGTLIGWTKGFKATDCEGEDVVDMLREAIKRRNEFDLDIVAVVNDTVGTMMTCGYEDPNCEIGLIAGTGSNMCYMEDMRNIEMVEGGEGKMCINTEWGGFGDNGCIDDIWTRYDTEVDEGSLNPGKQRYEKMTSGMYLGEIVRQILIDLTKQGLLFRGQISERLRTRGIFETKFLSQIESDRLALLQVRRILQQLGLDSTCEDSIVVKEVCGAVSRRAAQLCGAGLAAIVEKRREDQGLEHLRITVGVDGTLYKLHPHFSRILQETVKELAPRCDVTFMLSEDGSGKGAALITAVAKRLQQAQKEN
#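 Test system: Recombinant HKDC1 (HK5) hexokinase enzyme, produced in-house | Input: HKDC1 at 5 µg/mL | Buffer or medium: Tris pH 8.0 buffer with MgCl2, Tween-20, BSA, BME | Schedule: 90 min reaction incubation at room temperature, dark | Technique: Resazurin-to-resorufin fluorescence via G6PDH and diaphorase coupling, 525/613 nm | Controls: DMSO wells with and without enzyme mix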
# HSF-1 act: increases HSF-1 driven luciferase reporter signal | activation, % at 9 µM | 300,000 tested, 1.7% active | NIH3T3-HGL HSF-1 luciferase reporter, MG132, 8 h; 100% = twice DMSO control signal;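 active = mean replicate activation of at least 50% with a set share of replicates each reaching 50%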
# Hsp70 activator: transcriptional activators of Hsp70; HeLa Hsp70 promoter luciferase reporter, luminescence; scaled: vehicle 0, proteasome-inhibitor control 100%; activation, % at 10 µM; 200,000 tested, 0.04% active; AID 1203;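 active = activation above the mean across all tested compounds plus 3 SD, cutoff set per campaign, cut at about 5.5% in these data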
# HSF1 inh: HSF1 inhibition | NIH3T3-HGL HSE-luciferase, MG132-induced, luminescence 8 h; hits give low values | 300,000 tested, 0.77% active | activity change, negative = inhibition, % at 7.5 µM (by protocol);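 active = more than half of replicate wells show activity change below -50%, luminescence cut by over half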;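 note: luciferase reports HSF-1 transcriptional activity via heat shock element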
# HSP90 inh: blocks HSP90-mediated luciferase refolding in reticulocyte lysate. inhibition, % at 5.6 µM. 290,000 tested, 0.91% active. Rabbit reticulocyte lysate, luciferase refolding luminescence, 3 h;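 active = inhibition above the screen-wide mean plus 3 SD, computed separately per campaign, cut at about 16% in these data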;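 note: inhibitors lower the luminescence because luciferase stays unfolded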
# HKDC1 act conf: HKDC1 (human) activation, single-dose confirmed | 740 tested, 14% active | inhibition, % at 20 µM | shares compounds with HKDC1 inh | recombinant HKDC1, G6PDH/diaphorase resazurin fluorescence; hits give low values;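 active = inhibition at or below a set negative limit, negative inhibition meaning the enzyme was activated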
# Hits are given with their value; n = inactive; x = no result given; ! = a repeat was not active. In the library only some 3.1% were active in any assay of this set; here they are far more common.
SMILES,Tb hexokinase,HKDC1 inh,HSF-1 act,Hsp70 activator,HSF1 inh,HSP90 inh,HKDC1 act conf
C[n+]1c2cc(N)ccc2cc2ccc(N)cc21,x,44!,x,x,x,x,n
O=c1[nH]c(COc2ccccc2)nc2ccccc12,x,n,n,x,n,n,x
Cc1onc(-c2ccccc2Cl)c1C(=O)N/N=C(\N)COc1ccc(Cl)cc1,n,n,n,n,n,n,n
COc1ccc(N2C3=C(CC4=C2CCCC4=O)C(=O)CCC3)cc1,n,n,n,n,n,n,n
NC(=S)N=Nc1c(O)cc(O)c2[nH]c(=O)ccc12,x,35.2,x,x,x,x,n
CN(CC(=O)Nc1cccc(F)c1)CC(=O)NC(c1ccccc1)c1ccccc1,x,n,x,x,x,x,x
O=C(CC(=O)c1ccccc1)Nc1cccnc1,n,n,n,n,n,n,x
CCOc1ccc(NC(=O)CN(C)C(=O)C2CCN(C(=O)c3ccc(Cl)cc3)CC2)cc1OCC,x,n,x,x,x,x,x
COC(=O)Cn1c2ccc(F)cc2c2nc(C)sc21,n,n,n,n,n,n,-90.4
COCCCNC(=O)CCCn1c(=O)[nH]c2ccccc2c1=O,n,n,n,n,n,n,x
Cc1ccc(C(=O)N[C@H](C(=O)NC2CCCCC2)C(C)C)cc1,x,n,x,x,x,x,x
CCOC(=O)Cn1c2ccc(F)cc2c2nc(C)sc21,n,n,n,n,n,n,-36.6
Cc1oc2c(c1C(=O)c1ccc(Cl)cc1)C(=O)C(=O)c1ccccc1-2,n,55,n,n,n,n,n
O=C1C(=C(I)I)c2ccccc2-c2ccccc21,x,60.7,x,x,x,x,n
CCOC(=O)C1=C(Cc2ccc(F)cc2)C(=O)c2ccccc2C1=O,n,72.7,n,n,n,n,n
CCC(C)(C)NC(=O)c1ccc(Sc2nncn2C)c([N+](=O)[O-])c1,n,n,n,n,n,n,x
COC(=O)c1ccc(CCc2cc(O)c(Br)cc2O)cc1,x,69.1,x,x,x,x,n
CC(O)C(NS(=O)(=O)c1ccc2ccccc2c1)C(=O)OCC(=O)Nc1ccccc1OC(F)F (configuration not stated),x,n,x,x,x,x,x
Cc1ccc(C(=O)c2c(C)oc3c2C(=O)C(=O)c2ccccc2-3)cc1,n,48,n,n,n,n,n
COc1ccc(NC(=O)c2ccco2)cc1NC(=O)c1cccc(F)c1,x,n,n,x,n,n,x
COc1cc(OC)c(OC)cc1CCC(C)NCCC(c1ccccc1)c1ccccc1 (configuration not stated),x,81,n,x,n,n,n
COc1ccc(Oc2cc(C)nc(Cl)n2)nn1,n,n,n,n,n,n,n
O=C(C[C@H]1C/C=C\CC[C@@H](Cc2ccc(F)cc2)C(=O)OC[C@H]2CCCN2C1=O)NCCO,x,n,x,x,x,x,x
Cc1cccc(-n2c3nc(=O)[nH]c(=O)c-3cc3cc([N+](=O)[O-])ccc32)c1,n,41.8,n,n,n,n,n
CN(C)CC1CCC/C(=C\c2ccc(OC(=O)c3ccc(Cl)cc3)cc2)C1=O (configuration not stated),x,36.6,x,x,x,x,n
SMILES,Tb hexokinase,HKDC1 inh,HSF-1 act,Hsp70 activator,HSF1 inh,HSP90 inh,HKDC1 act conf
COc1ccccc1NC(=S)NN=C(C)c1ccccn1,x,n,x,x,x,x,-61.0
CCOc1ccc(NC(=O)CN(C)C(=O)Cn2cnc3c2c(=O)n(C)c(=O)n3C)cc1OCC,x,n,n,x,n,x,x
CN(c1cccc(Cl)c1)S(=O)(=O)c1cccc(C(=O)NCc2ccncc2)c1,x,n,x,x,x,x,x
Cc1cc(C)nc(Nc2n[nH]c(-c3ccc(C(C)(C)C)cc3)n2)n1,n,n,n,n,n,n,n
Cc1ccc(S(=O)(=O)N(C(=O)c2ccco2)c2cc3sc(=O)oc3c3ccccc23)cc1,n,36.9,n,n,n,n,n
CCOC(=O)/C=C(\C)Sc1cc(O)c2ccccc2c1O,n,57,x,x,x,n,n
O=C1OC(c2ccc3ccccc3c2O)(c2ccc3ccccc3c2O)c2ccccc21,x,36,x,x,x,x,n
COc1ccc(C2CC(c3c(O)cc(C)oc3=O)=NCCS2)c(OC)c1 (configuration not stated),n,n,x,n,x,n,x
COc1cccc(-n2c(N)c(C(=O)Nc3c(C)n(C)n(-c4ccccc4)c3=O)c3nc4ccccc4nc32)c1,n,36,n,x,n,n,n
COc1ccc(N(CCCN2C(=O)c3cccc4cccc(c34)C2=O)C(=O)c2cccnc2)cc1,n,35.6,n,n,n,n,n
Nc1ncc(S(=O)(=O)c2ccc([N+](=O)[O-])cc2)s1,x,n,x,x,x,x,x
CCOc1ccc(NS(=O)(=O)c2cc3c4c(c2)C(C)C(=O)N4CCC3)cc1 (configuration not stated),x,n,n,x,n,n,x
CCCCC(=O)NC(c1ccc(N(CC)CC)cc1)c1ccc2cccnc2c1O (configuration not stated),x,n,n,x,n,n,-59
CC(CCC(=O)O)C1CCC2C3CC(O)C4CC(O)CC[C@]4(C)C3CCC12C (some centres not stated),x,n,x,x,x,x,x
O=C(Nc1ccc(-n2cnnn2)cc1)c1cn2ccccc2n1,n,n,n,x,n,n,x
Oc1ccc(/C=N/Nc2ncc(Br)cn2)c(O)c1,n,39.0,79.1,n,n,n,n
O=C(NC(=S)NNC(=O)c1ccccc1O)c1ccco1,n,n,n,n,n,n,n
O=C(N/N=C/c1ccc(O)cc1O)c1ccc(CN2C(=O)c3cccc4cccc2c34)cc1,n,n,n,n,n,n,n
Cn1c(-c2cccc([N+](=O)[O-])c2)cnc1NCc1cccc(F)c1,x,n,n,x,n,n,x
O=C(COC(=O)Cn1[nH]c(=O)c2ccccc2c1=O)NNC(=O)c1ccccc1,x,n,x,x,x,x,x
NS(=O)(=O)c1ccc(N=Nc2c(=O)[nH]n3c(=O)c4c([nH]c23)CCCC4)cc1,n,39.6,n,n,n,n,n
Oc1ccc2ccccc2c1C=NC1CCCCC1,n,35.2,n,n,n,n,n
O=C(NC1(Cc2ccccc2)CCN(CCCc2ccccc2)C1=O)c1ccccc1 (configuration not stated),x,n,x,x,x,x,x
COc1ccccc1NC(=O)NC1CCS(=O)(=O)C1 (configuration not stated),x,n,n,x,n,n,x
CCCCC(CC)CN=C(N)NC(N)=NCCCCCCN=C(N)NC(N)=NCC(CC)CCCC (configuration not stated),x,41.6,x,x,x,x,n
Cc1ccc(C)c(S(=O)(=O)N2CCN(C(=O)CCC(=O)c3cc(C)sc3C)CC2)c1,x,n,n,x,n,x,x
Cc1ccc(C)c(-n2c3nc(=O)[nH]c(=O)c-3cc3cc([N+](=O)[O-])ccc32)c1,n,47.4,x,n,x,n,n
COc1ccccc1CCNC(C)CCc1ccc(O)cc1 (configuration not stated),x,n,n,x,n,n,x
O=C(Nc1ccccc1NC(=O)c1csnn1)c1csnn1,n,n,n,n,n,n,x
O=[N+]([O-])c1ccc(NN=Cc2ccc(O)cc2O)nc1,x,37.1,x,x,x,x,n
